The nature of data set [1]: Photophysical characterization and relative fluorescence quantum yield. The conditions noted are these: for Quantum Yield (relative fluorescence quantum yield, ΦFrel): ethanol, standard coumarin 343, 405/475 nm. In kind it is physicochemical. A digest of the protocol:
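Relative quantum yield in ethanol: absorbance at 405 nm and fluorescence at ex/em 405/475 nm were measured for samples and for the coumarin 343 reference (Q_r 0.63 in ethanol). The refractive-index ratio was taken as 1.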

The nature of data set [2]: Microplate time- and pH-dependent fluorescence response to ONOO−. The following applies: probe 1 μM, ONOO− 600 μM. In a few lines: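 Water-soluble probe (1 μM) was treated with ONOO⁻ (600 μM) in 50 mM MES (pH 5.8) or 50 mM Tris (pH 6.8, 7.8, 8.8). Fluorescence (ex/em 405/475 nm) was read on a microplate reader over time and expressed relative to untreated samples at t = 0 min.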

Data set [3] is described as follows: Selectivity against RONS, microplate F/F0. The conditions noted are these: for F/F0: probe 1 μM. A digest of the protocol: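 Probe (1 μM final, from a 100 μM DMSO stock) was mixed with each RONS (estimated 600 μM) in 50 mM Tris pH 7.5 containing 600 μM EDTA. HO· was generated in situ from Fe(ClO₄)₂ plus H₂O₂ (36 mM), and ¹O₂ from NaOCl plus H₂O₂. Plate fluorescence (405/475 nm) was read at 1 and 60 min; F/F₀ = 60-min reading over t₀.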

Another data set relates to PCLS. Put plainly: Confocal imaging of PCLS exposed to nitrogen mustard. Format: cell-based, mice. The following applies: 75 μM TEG-TC-ONOO–, compared to 75 μM LNPs with ∼4 μM DPPC-TC-ONOO–.
A short description of data set [4]: Solubility, stated in words. In kind it is physicochemical. The following applies: aqueous media and buffers.
For data set [5] the following is noted: cited from earlier work.
The nature of data set [6]: Determination of pKa by UV-Vis absorbance. Format: physicochemical. The following applies: MES and Tris buffers of different pH, pH 5.2.
Data set [7] in a line: pH dependence of fluorescence intensity. In kind it is physicochemical. The conditions noted are these: 405/475 nm; 1 µM.
For data set [8] the following is noted: in ethanol, cited from earlier work.
Data set [9] in a line: Competitive oxidation assay with the ketone 1. The conditions noted are these: ketone 1 (600 μM) alone treated with ONOO− (600 μM), Tris pH 7.5. A digest of the protocol: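 Ketone-competition variant of the microplate assay in 50 mM Tris pH 7.5: ketone competitor (600 μM) with ONOO⁻ (600 μM), alone or added after the probe (1 μM) had been pre-mixed 5 min with ONOO⁻ (600 μM). Probe plus ONOO⁻ without competitor was run in parallel. Fluorescence (ex/em 405/475 nm) was followed over time.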

Read-outs that look alike come from different tables or passages of the source. Bounds are passed on as bounds.

Turning to `O=C(Oc1ccc(CCC(=O)C(F)(F)F)cc1)Oc1ccc2cc(-n3cc(COCCOCCOCCO)nn3)c(=O)oc2c1` [TEG-TC-ONOO^–, 3-(4-((2-(2-(2-hydroxyethoxy)ethoxy)ethoxy)methyl)-1H-1,2,3-triazol-1-yl)-2-oxo-2H-chromen-7-yl (4-(4,4,4-trifluoro-3-oxobutyl)phenyl) carbonate], in [1], the Brightness is recorded as 358, the “Extinction Coefficient” value amounted to 4475 M⁻¹ cm⁻¹, the “Max Em” value is recorded as 472.0 nm and the “Max Ex” value worked out at 400.0 nm. Also, in [1], the Relative brightness was determined as 1.4 and the “Quantum Yield (relative fluorescence quantum yield, ΦFrel)” value stood at 0.08. In data set [2] (pH 5.8 and 6.8), the fluorescence generation result was “little or no fluorescence generation”. The “fluorescence relative to untreated sample (t = 0 min)” value in [2] (pH 7.8, until 30 min) is on record as “up to 6.5 times”. In addition, in [2] (pH 8.8, until 30 min), the “fluorescence relative to untreated sample (t = 0 min)” value was not above 8 times. For the same compound, in data set [3], the “relative fluorescence enhancement for ONOO− compared to the other RONS” value was approximately 36 fold. Besides, in data set [3] (H2O2 600 μM, 60 min), the “fluorescence intensity stronger than background” value is reported as 16% and the F/F0 worked out at 1.16. In data set [3] (ONOO− 600 μM, 60 min), this compound came in with an increase in fluorescence of approximately 570% and a F/F0 of 6.69. In [3] (absence of a redox species, 60 min), this compound yielded an increase in fluorescence of 13%. Moreover, the F/F0 in data set [3] (absence of a redox species, 60 min, Tris pH 7.5) worked out at 1.13. Also, the change in fluorescence result in [3] (species other than ONOO−, 600 μM, 60 min) is recorded as “only negligible levels of change in fluorescence”. This compound also returned a F/F0 in data set [3] (·NO 600 μM, 60 min) of 1.03. For the same compound, in the data set on PCLS, the “signal within PCLS exposed to NM (405 nm excitation)” value was “considerably weak signals”. In addition, in [4], the solubility result is recorded as “highly soluble”.
The pKa is the pH at which an ionisable group is half protonated. Take `O=NOO` [ONOOH, peroxynitrous acid]: in data set [5], the chemical half-life is given as 0.63 s and the pKa is on record as 6.8. For the same compound, in data set [5] (estimated, depends on concentration of biological targets), the biological half-life is 10–20 ms.
With `O=c1oc2cc(O)ccc2cc1-n1cc(COCCOCCOCCO)nn1` [TEG-TC, 7-hydroxy-3-(4-((2-(2-(2-hydroxyethoxy)ethoxy)ethoxy)methyl)-1H-1,2,3-triazol-1-yl)-2H-chromen-2-one], in data set [1], the Brightness is 10305, the “Extinction Coefficient” value worked out at 15613 M⁻¹ cm⁻¹, the “Max Em” value was 471.4 nm and the “Max Ex” value was 397.0 nm. Also, in [1], the Relative brightness is given as 41.1 and the “Quantum Yield (relative fluorescence quantum yield, ΦFrel)” value is 0.66. In addition, in [6], the pKa is 7.1 ± 0.1. In data set [7], the “fluorescence signal intensity at pH 7.5–8.8 relative to pH 5.8” value is given as 18- to 20 fold.
As to `O=C(O)c1cc2cc3c4c(c2oc1=O)CCCN4CCC3` [coumarin 343], in [8], the “absolute fluorescence quantum yield (ΦF)” value was 0.63. Also, in data set [8] (ref Sigma Aldrich), the “quantum yield of reference standard (Qr)” value is 0.63.
With `O=C(CCc1ccc(O)cc1)C(F)(F)F` [Compound 1, 1,1,1-trifluoro-4-(4-hydroxyphenyl)butan-2-one], in [9], the fluorescence generation entry is on record as “no fluorescence”.

These data come from article PMC10746523 (iScience, 2023).
